According to paper PMC6044994 (ACS Omega, 2018):
Converted amounts (≈) assume the structure as drawn. Read-outs that look alike come from different tables or passages of the source.

What was measured:
[1] = tested on: human red blood cells (hRBCs); assay: Hemolytic assay; format: cell-based
Outline: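 Erythrocytes from healthy donors (EDTA) pelleted at 2000 rpm for 10 min at 20 °C and washed three times in PBS. Made to a 10% suspension, diluted 1:10, then mixed 1:1 with test compound in PBS (gradient 1000–7.8 μg/mL). Incubated 1 h at 37 °C and centrifuged; supernatant A450 used to calculate % hemolysis.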

E. coli cells = assay: TEM analysis of cell morphology; format: cell-based, Escherichia coli; details: MIC concn, 1 h
Outline: (§1)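 Cells standardized to A600 ≈ 0.1 and exposed 1 h to test compound: E. coli at 62.5 or 125 μg/mL, S. pneumoniae at 125 μg/mL. Washed in PBS, fixed overnight in 2.5% glutaraldehyde (phosphate/MgCl2 buffer, pH 6.5). Postfixed 2 h in 2% OsO4, stained en bloc with 1% uranyl acetate, ethanol-dehydrated, Epon-embedded (60 °C, 48 h). Ultrathin sections imaged by TEM.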

[2] = tested on: multidrug-resistant E. coli strains MRA11, MRC17, MRAE33; assay: Synergistic study with CIP, checkerboard method; format: cell-based, Escherichia coli; details: for MIC: Escherichia coli
[3] = tested on: multidrug-resistant E. coli strains; format: cell-based, Escherichia coli; details: for inhibition at 1024 µg/mL: Escherichia coli
G. mellonella larvae [4] = assay: In vivo toxicity, hemocyte density of larvae; parameters: species or system Galleria mellonella; details: 2.5 mg/mL, 24 h
Outline: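 Three larvae injected with 20 μL of test compound at 1.25 or 2.5 mg/mL and kept 24 h at 30 °C in the dark. Hemolymph collected from the anterior end and diluted 1 in 10 in cold PBS with 0.37% 2-mercaptoethanol. Hemocytes counted on a hemocytometer and density back-calculated.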

E. coli [5] = assay: CFU count of bacterial cells post treatment; format: cell-based, Escherichia coli; details: treated bacterial cells
S. pneumoniae biofilm [6] = assay: Anti-biofilm activity by crystal violet assay; format: cell-based; details: Streptococcus pneumoniae, read-out: inhibition of biofilm formation (crystal violet)
S. pneumoniae [7] = assay: Growth kinetic studies; format: cell-based, Streptococcus pneumoniae; details: for time at which growth was observed: S. pneumoniae
Outline: (§2)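 Fresh cultures grown 12 h at 37 °C, then about 2 × 10^6 cells/mL inoculated into 50 mL nutrient broth. […] Shaken at 37 °C, 160 rpm. Samples taken every 2 h from 0 to 22 h, with OD600 plotted against time.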

E. coli (ATCC 25922) = assay: In vitro antibacterial activity, broth dilution; format: cell-based; details: Escherichia coli, ATCC25922
E. coli [8] = assay: Growth kinetic studies; format: cell-based, Escherichia coli; details: for time at which growth was observed (lag phase): sub-MIC concentration
Outline: as §2

HEK293 cells = assay: Cytotoxicity by MTT assay; format: cell-based, human; details: HEK293, up to 100 μg/mL concentration
[9] = Cytotoxicity by MTT assay; format: cell-based, human; details: human, HEK293 cells
E. coli biofilm [10] = assay: Anti-biofilm activity by crystal violet assay; format: cell-based; details: Escherichia coli, read-out: inhibition of biofilm formation (crystal violet)
S. pneumoniae (MTCC 655) = assay: In vitro antibacterial activity, broth dilution; format: cell-based; details: Streptococcus pneumoniae, MTCC655
E. coli biofilm [11] = assay: Anti-biofilm activity by XTT reduction assay; format: cell-based; details: Escherichia coli, read-out: inhibition of biofilm formation (XTT)
Outline: (§3)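 Biofilm grown in tryptic soy broth from 5 × 10^5 CFU/mL inocula with 2-fold serial dilutions of test compound (7.812–1000 μg/mL), 37 °C for 24 h, static. Nonadherent cells removed by PBS wash.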

S. pneumoniae biofilm [12] = assay: Anti-biofilm activity by XTT reduction assay; format: cell-based; details: Streptococcus pneumoniae, read-out: inhibition of biofilm formation (XTT)
Outline: as §3

S. pneumoniae cells = assay: TEM analysis of cell morphology; format: cell-based, Streptococcus pneumoniae; details: MIC concn, 1 h
Outline: as §1

S. pneumoniae [13] = assay: CFU count of bacterial cells post treatment; format: cell-based, Streptococcus pneumoniae; details: treated bacterial cells
G. mellonella larvae [14] = assay: In vivo toxicity, larval viability; parameters: species or system Galleria mellonella; details: up to 2.5 mg/mL
[15] = E. coli MRA11, in combination with CIP
[16] = E. coli MRA11, test compound in combination with CIP
[17] = E. coli MRAE33, in combination with CIP
[18] = E. coli MRAE33, test compound in combination with CIP
[19] = E. coli MRC17, in combination with CIP
[20] = E. coli MRC17, test compound in combination with CIP
[21] = read-out: MIC alone, E. coli MRA11
[22] = read-out: MIC alone, E. coli MRAE33
[23] = read-out: MIC alone, E. coli MRC17
[24] = read-out: % inhibition of growth, E. coli MRA11, at 1024 μg/mL (MIC)
[25] = read-out: % inhibition of growth, E. coli MRAE33, at 1024 μg/mL (MIC)
[26] = read-out: % inhibition of growth, E. coli MRC17, at 1024 μg/mL (MIC)

Row | SMILES | cell lysis ([1]; 200 μg/mL) | cell lysis ([1]; 600 μg/mL) | effect on cell morphology (TEM) (E. coli cells) | FICI [2, 15] | mode of interaction [2, 15] | MIC in combination [2, 16] | FICI [2, 17] | mode of interaction [2, 17] | MIC in combination [2, 18] | FICI [2, 19] | mode of interaction [2, 19] | MIC in combination [2, 20] | MIC [2, 21] | MIC [2, 22] | MIC [2, 23] | inhibition at 1024 µg/mL [3, 24] | inhibition at 1024 µg/mL [3, 25] | inhibition at 1024 µg/mL [3, 26] | CFUs E. coli (E. coli [5]) | CFUs S. pneumoniae (S. pneumoniae [13]) | other results
1 | O=C(O)c1ccc(-n2cc(COC3=CC(=O)c4ccccc4C3=O)nn2)cc1 [Compound 5u, 4-(4-((1,4-Dioxo-1,4-dihydronaphthalen-2-yloxy)methyl)-1H-1,2,3-triazol-1-yl)benzoic Acid] | 9% | 12% | significantly damaged the cell wall | 0.62 | partially synergistic (Partially synergistic was denoted by 0.5 > FICI < 1) | 512 µg/mL | 1.02 | indifferent (indifferent was defined by 1 < FICI ≤ 4) | 16 µg/mL | 1.50 | indifferent (indifferent was defined by 1 < FICI ≤ 4) | 1024 µg/mL | 1020 µg/mL | 1020 µg/mL | 1020 µg/mL | > 90% | ~100% | ~100% | 2.7 × 10^4 | 6.0 × 10^3 | hemocyte density of the larvae (G. mellonella larvae [4]): not significantly affected; inhibition at 250 µg/mL (S. pneumoniae biofilm [6]): 98.3%; time at which growth was observed (S. pneumoniae [7]; MIC concentration): 9 h; time at which growth was observed (S. pneumoniae [7]; sub-MIC concentration): 8 h; MIC (E. coli (ATCC 25922)): 125 µg/mL (≈ 333 µM); time at which growth was observed (E. coli [8]; E. coli, MIC concentration): 9 h; time at which growth was observed (lag phase) (E. coli [8]; E. coli): 6 h; cytotoxicity (HEK293 cells): did not show significant cytotoxicity; viability at 48 h, 50 μg/mL [9]: > 75%; viability at 48 h, 200 μg/mL [9]: > 50%; inhibition at 250 µg/mL (E. coli biofilm [10]): 77.3%; MIC (S. pneumoniae (MTCC 655)): 125 µg/mL (≈ 333 µM); inhibition at 250 µg/mL (E. coli biofilm [11]): 92.3%; inhibition at 250 µg/mL (S. pneumoniae biofilm [12]): 100%; effect on cell morphology (TEM) (S. pneumoniae cells): significantly damaged the cell wall; viability of the larvae (G. mellonella larvae [14]): not affected
2 | Cc1ccc(C(C)C)cc1OCc1cn(-c2ccc(C(=O)O)cc2)nn1 [Compound 5e, 4-(4-((5-Isopropyl-2-methylphenoxy)methyl)-1H-1,2,3-triazol-1-yl)benzoic Acid] | 9% | 22% | significantly damaged the cell wall | 0.03 | synergistic (Synergy and antagonism were defined by FICI ≤ 0.5 and >4, respectively) | 16 µg/mL | 1.02 | indifferent (indifferent was defined by 1 < FICI ≤ 4) | 16 µg/mL | 0.03 | synergistic (Synergy and antagonism were defined by FICI ≤ 0.5 and >4, respectively) | 16 µg/mL | 1020 µg/mL | 1020 µg/mL | 1020 µg/mL | > 95% | 86% | 79% | 2.5 × 10^4 | 7.8 × 10^3 | hemocyte density of the larvae (G. mellonella larvae [4]): not significantly affected; inhibition at 250 µg/mL (S. pneumoniae biofilm [6]): 93.4%; growth of S. pneumoniae (S. pneumoniae [7]; sub-MIC concentration (62.5 μg/mL)): effectively inhibited the growth; MIC (E. coli (ATCC 25922)): 62.5 µg/mL (≈ 178 µM); time at which growth was observed (lag phase) (E. coli [8]; E. coli): approximately 6 h; growth of E. coli (E. coli [8]; MIC and 2MIC concentrations, up to 22 h of incubation): no significant growth; cytotoxicity (HEK293 cells): did not show significant cytotoxicity; viability at 48 h, 50 μg/mL [9]: > 75%; viability at 48 h, 200 μg/mL [9]: > 50%; inhibition at 125 µg/mL (E. coli biofilm [10]): 94.3%; MIC (S. pneumoniae (MTCC 655)): 125 µg/mL (≈ 356 µM); inhibition at 125 µg/mL (E. coli biofilm [11]): 95.2%; inhibition at 250 µg/mL (S. pneumoniae biofilm [12]): 92.3%; effect on cell morphology (TEM) (S. pneumoniae cells): significantly damaged the cell wall; viability of the larvae (G. mellonella larvae [14]): not affected
3 | O=C(O)c1cn(C2CC2)c2cc(N3CCNCC3)c(F)cc2c1=O [CIP, Ciprofloxacin, reference compound] | 0.8% |  |  |  |  |  |  |  |  |  |  |  | 128 µg/mL | 2 µg/mL | 128 µg/mL |  |  |  | 2.0 × 10^4 | 5.0 × 10^3 | MIC in combination ([2]; E. coli MRA11, CIP in combination with 5e): 2 µg/mL; MIC in combination ([2]; E. coli MRA11, CIP in combination with 5u): 16 µg/mL; MIC in combination ([2]; E. coli MRAE33, CIP in combination with 5e): 2 µg/mL; MIC in combination ([2]; E. coli MRAE33, CIP in combination with 5u): 2 µg/mL; MIC in combination ([2]; E. coli MRC17, CIP in combination with 5e): 2 µg/mL; MIC in combination ([2]; E. coli MRC17, CIP in combination with 5u): 64 µg/mL; % inhibition of growth ([3]; multidrug-resistant E. coli strains, at a concentration lower than those of the compounds): ~100%
